These results are taken from ChEMBL document CHEMBL1123950, “N-(Retinoyl)amino acids. Synthesis and chemopreventive activity in vitro” (1988).

Common to all, as to assay type: functional, Cricetulus griseus
In test [1] the test system is Cricetinae gen. sp. The test can be described thus: Cultures with marked degree of squamous metaplasia at a concentration of 10e-10 M. The procedure, abridged: (§1)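 Tracheas from 29-31-day-old hamsters fed a vitamin A free diet; cultured in serum-free CMRL 1066 (insulin 1.0 μg/mL, hydrocortisone hemisuccinate 0.1 μg/mL, glutamine 2 mM, Garamycin 50 μg/mL), 50% O2/45% N2/5% CO2, rocked, 36 °C. Retinoid-free 3 days, then retinoid in DMSO (final 0.1%) for 7 days; medium and gas changed three times. Formalin-fixed day 10; squamous metaplasia graded: mild 2-10%, marked 10-40%, severe >40%.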

In test [2] the test system is Cricetinae gen. sp. The experiment in a line: Cultures with marked degree of squamous metaplasia at a concentration of 10e-11 M. In short, it runs like this:
as §1

The test system of test [3] is Cricetinae gen. sp. The experiment in a line: Cultures with marked degree of squamous metaplasia at a concentration of 10e-8 M. In short, it runs like this: as §1
The test system of test [4] is Cricetinae gen. sp. The test can be described thus: Cultures with marked degree of squamous metaplasia at a concentration of 10e-9 M. The procedure, abridged: as §1
Test [5] concerns Cricetinae gen. sp. The test can be described thus: Cultures with mild degree of squamous metaplasia at a concentration of 10e-10 M. The procedure, abridged:
as §1

For test [6], the system named is Cricetinae gen. sp. The experiment in a line: Cultures with mild degree of squamous metaplasia at a concentration of 10e-11 M. The procedure, abridged:
as §1

Test [7] relates to Cricetinae gen. sp. The experiment in a line: Cultures with severe degree of squamous metaplasia at a concentration of 10e-9 M. The procedure, abridged:
(§2)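 Tracheas from 29-31-day-old hamsters kept on a vitamin A free diet, cultured in serum-free CMRL 1066 (insulin 1.0 μg/mL, hydrocortisone hemisuccinate 0.1 μg/mL, glutamine 2 mM, Garamycin 50 μg/mL), 50% O2/45% N2/5% CO2, rocked at 36 °C. Retinoid-free for 3 days, then retinoid in DMSO (0.1% final) for 7 days. Fixed in formalin; squamous metaplasia graded mild 2-10%, marked 10-40%, severe >40%.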

The test system of test [8] is Cricetinae gen. sp. The test can be described thus: Cultures with mild degree of squamous metaplasia at a concentration of 10e-8 M. In short, it runs like this:
as §1

In test [9] the test system is Cricetinae gen. sp. The test can be described thus: Cultures with mild degree of squamous metaplasia at a concentration of 10e-9 M. In short, it runs like this:
as §1

Test [10] concerns Cricetinae gen. sp. The test can be described thus: Cultures with minimal degree of squamous metaplasia at a concentration of 10e-10 M. In short, it runs like this: as §1
The test system of test [11] is Cricetinae gen. sp. The test can be described thus: Cultures with minimal degree of squamous metaplasia at a concentration of 10e-8 M. The procedure, abridged:
as §1

In test [12] the test system is Cricetinae gen. sp. The test can be described thus: Cultures with minimal degree of squamous metaplasia at a concentration of 10e-9 M. In short, it runs like this: as §1
Test [13] has as its system Cricetinae gen. sp. The experiment in a line: Cultures with no evidence of squamous metaplasia at a concentration of 10e-10 M. The procedure, abridged:
as §1

Test [14] relates to Cricetinae gen. sp. The test can be described thus: Cultures with no evidence of squamous metaplasia at a concentration of 10e-11 M. In short, it runs like this: as §1
Test [15] deals with Cricetinae gen. sp. The experiment in a line: Cultures with no evidence of squamous metaplasia at a concentration of 10e-8 M. In short, it runs like this:
as §1

Test [16] concerns Cricetinae gen. sp. The test can be described thus: Cultures with no evidence of squamous metaplasia at a concentration of 10e-9 M. The procedure, abridged: as §1
Test [17] deals with Cricetinae gen. sp. The experiment in a line: Cultures with severe degree of squamous metaplasia at a concentration of 10e-10 M. The procedure, abridged: as §2
Test [18] concerns Cricetinae gen. sp. The test can be described thus: Cultures with severe degree of squamous metaplasia at a concentration of 10e-11 M. The procedure, abridged:
as §2

Test [19] deals with Cricetinae gen. sp. The test can be described thus: Cultures with severe degree of squamous metaplasia at a concentration of 10e-8 M. The procedure, abridged:
as §2

Test [20] has as its system Cricetinae gen. sp. The experiment in a line: Reversal of keratinization in vitamin A deficient hamster trachea culture at a concentration of 10e-8 M. As to conditions: read-out: ED50 (the source's name). The procedure, abridged:
as §2

In test [21] the test system is Cricetinae gen. sp. The test can be described thus: Cultures with minimal degree of squamous metaplasia at a concentration of 10e-11 M. In short, it runs like this: as §1

Turning to `CC1=C(/C=C/C(C)=C/C=C/C(C)=C/C(=O)NC(Cc2ccccc2)C(=O)O)C(C)(C)CCC1` (stereo unspecified), the Culture worked out at 14% in the test on Cricetinae gen. sp. [1]; 72% in the test on Cricetinae gen. sp. [2]; 0% with Cricetinae gen. sp. [3]; 43% in the test with Cricetinae gen. sp. [4]; 29% in the test on Cricetinae gen. sp. [5]; 14% with Cricetinae gen. sp. [6]. Besides, the Culture in the test on Cricetinae gen. sp. [7] worked out at 0%; with Cricetinae gen. sp. [8], 29%; in the test on Cricetinae gen. sp. [9], 0%; in the test on Cricetinae gen. sp. [10], 0%; in the test on Cricetinae gen. sp. [11], 0%; with Cricetinae gen. sp. [12], 0%. The Culture with Cricetinae gen. sp. [13] is recorded as 43%; in the test with Cricetinae gen. sp. [14], 14%; in the test on Cricetinae gen. sp. [15] it was 71%; in the test with Cricetinae gen. sp. [16] it was 57%; in the test on Cricetinae gen. sp. [17] it was 14%; with Cricetinae gen. sp. [18] it was 0%. For the same molecule, the Culture in the test on Cricetinae gen. sp. [19] and in the test on Cricetinae gen. sp. [21] was 0% in each case. Moreover, the EC50 with Cricetinae gen. sp. [20] turned out to be 0.5 nM.
